Assay results from ChEMBL document CHEMBL1121946, “Antiallergy agents. 2. 2-Phenyl-5-(1H-tetrazol-5-yl)pyrimidin-4(3H)-ones” (1982).

Experiments:
Rattus norvegicus [1] = test: Antiallergic activity in the passive cutaneous anaphylaxis (PCA) model in the rat was determined after oral administration; assay type: functional; settings: read-out: ID50 (the source's name)
Procedure, shortened: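 Male Sprague-Dawley rats underwent a modified Ovary PCA screen, with challenge 24 h after sensitization. Compounds were solubilized in aqueous NaHCO3 when possible; otherwise they were suspended in aqueous sodium citrate containing Tween 40/sodium carboxymethylcellulose. Dosing was oral, 10 min prior to antigen challenge.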

Rattus norvegicus [2] = test: Antiallergic activity in the passive cutaneous anaphylaxis (PCA) model in the rat was determined after iv administration; assay type: functional; settings: read-out: ID50 (the source's name)
Procedure, shortened: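 Rat PCA screen (modified Ovary method) in male Sprague-Dawley rats, with a 24 h interval between sensitization and antigen challenge. Compounds were dissolved in aqueous NaHCO3 where possible; otherwise they were suspended in aqueous sodium citrate with Tween 40/sodium carboxymethylcellulose. Dosing was intravenous, 1 min before antigen challenge.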

Row | Compound | ED50 (Rattus norvegicus [1]) [mg/kg] | ED50 (Rattus norvegicus [2]) [mg/kg]
1 | Oc1nc(-c2ccccc2)ncc1-c1nn[nH]n1 | 100 | 
2 | CC(C)Oc1ccccc1-c1ncc(-c2nn[nH]n2)c(O)n1 | 0.04 | 0.02
3 | CCCOc1ccc(N(C)C)cc1-c1ncc(-c2nn[nH]n2)c(O)n1 | 0.4 | 
4 | C=CCOc1ccccc1-c1ncc(-c2nn[nH]n2)c(O)n1 | 0.24 | 
5 | CCC(C)Oc1ccccc1-c1ncc(-c2nn[nH]n2)c(O)n1 (stereo not given) | 0.05 | 
6 | CCOc1ccccc1-c1ncc(-c2nn[nH]n2)c(O)n1 | 0.09 | 0.02
7 | CCCOc1ccc(OC)cc1-c1ncc(-c2nn[nH]n2)c(O)n1 | 0.03 | 
8 | CCCCCOc1ccccc1-c1ncc(-c2nn[nH]n2)c(O)n1 | 0.4 | 
9 | CC(C)COc1ccccc1-c1ncc(-c2nn[nH]n2)c(O)n1 | 0.1 | 
10 | COc1ccccc1-c1ncc(-c2nn[nH]n2)c(O)n1 | 0.1 | 
11 | CCCOc1ccc([N+](=O)[O-])cc1-c1ncc(-c2nn[nH]n2)c(O)n1 | 5 | 
12 | O=C([O-])c1cc(=O)c2c(OCC(O)COc3cccc4oc(C(=O)[O-])cc(=O)c34)cccc2o1.[Na+].[Na+] [CROMOLYN SODIUM] | > 30 | 0.3
13 | Oc1nc(-c2ccccc2OCC2CC2)ncc1-c1nn[nH]n1 | 0.07 | 
14 | CCCCOc1ccccc1-c1ncc(-c2nn[nH]n2)c(O)n1 | 0.07 | 
15 | CCCOc1ccc(N)cc1-c1ncc(-c2nn[nH]n2)c(O)n1 | 0.1 | 
16 | CCCOc1ccccc1-c1ncc(-c2nn[nH]n2)c(O)n1 | 0.04 | 0.004
